As usually defined, the MIC is the lowest concentration found to suppress growth.

The structures appear in SMILES notation. In brackets after ≈: the same amount, converted by molar mass.

The text below walks through data of ChEMBL document CHEMBL4610084, “Antibacterial and ATP Synthesis Modulating Compounds from Salvia tingitana” (2020).

The test system of the first experiment is Enterococcus faecalis. Kind of experiment: Antibacterial activity against Vancomycin resistant Enterococcus faecalis MB51 after 24 hrs by microdilution assay. The class given is functional. Particulars: MB51, 24 h. The procedure, abridged:
(§1)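 Broth microdilution MIC, run as in an earlier cited report. Strains are clinical isolates identified by standard methods and MALDI-TOF; E. faecalis MB19 and MB51 are Ligurian seawater isolates. Highest concentration tested was 128 μg/mL. MICs are given in μg/mL and μM, with oxacillin and vancomycin as reference antibiotics.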
The compound `CC1=CC(=O)O[C@@H]1[C@@H](O)/C=C(\C)CC[C@@H]1[C@@]2(C)CCC[C@@]3(C)C(=O)O[C@@H](C[C@@]1(C)O)[C@H]23` gave an MIC of 296 µM (≈ 128 µg/mL).

The test system of another experiment is Enterococcus faecium. The experiment in a line: Antibacterial activity against Enterococcus faecium MB3 after 24 hrs by microdilution assay. Format: functional. As to conditions: MB3, 24 h. Put shortly:
(§2)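 Broth microdilution MIC against clinical or seawater-isolated strains (identified by standard procedures and MALDI-TOF), with compound solutions and testing as in earlier work. MIC reported in μg/mL and μM.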
(In broth dilution the organism is exposed to a series of concentrations in liquid medium.)
Compound `CC1=CC(=O)O[C@@H]1[C@@H](O)/C=C(\C)CC[C@@H]1[C@@]2(C)CCC[C@@]3(C)C(=O)O[C@@H](C[C@@]1(C)O)[C@H]23` had an MIC of 296 µM (≈ 128 µg/mL).

A further experiment relates to Enterococcus gallinarum. Kind of experiment: Antibacterial activity against Vancomycin resistant Enterococcus gallinarum MB111 after 24 hrs by microdilution assay. Format: functional. As to conditions: MB111, 24 h. The procedure, abridged:
as §1
`CC1=CC(=O)O[C@@H]1[C@@H](O)/C=C(\C)CC[C@@H]1[C@@]2(C)CCC[C@@]3(C)C(=O)O[C@@H](C[C@@]1(C)O)[C@H]23` yielded an MIC of 148 µM (≈ 64 µg/mL).

The test system of another experiment is Staphylococcus capitis. Kind of experiment: Antibacterial activity against Methicillin-resistant Staphylococcus capitis MB71 after 24 hrs by microdilution assay. Format: functional. As to conditions: MB71, 24 h. Put shortly: as §1
Turning to `CC1=CC(=O)O[C@@H]1[C@@H](O)/C=C(\C)CC[C@@H]1[C@@]2(C)CCC[C@@]3(C)C(=O)O[C@@H](C[C@@]1(C)O)[C@H]23`, the MIC worked out at 296 µM (≈ 128 µg/mL).

In another experiment the test system is Staphylococcus aureus. Kind of experiment: Antibacterial activity against Methicillin-resistant Staphylococcus aureus MB188 after 24 hrs by microdilution assay. The class given is functional. As to conditions: MB188, 24 h. Put shortly: as §1
Consider `CC1=CC(=O)O[C@@H]1[C@@H](O)/C=C(\C)CC[C@@H]1[C@@]2(C)CCC[C@@]3(C)C(=O)O[C@@H](C[C@@]1(C)O)[C@H]23`, for which the MIC is > 128 µg/mL.

The next experiment has as its system Enterococcus avium. The experiment in a line: Antibacterial activity against Enterococcus avium MB119 after 24 hrs by microdilution assay. The class given is functional. Particulars: MB119, 24 h. Put shortly: as §2
With `CC1=CC(=O)O[C@@H]1[C@@H](O)/C=C(\C)CC[C@@H]1[C@@]2(C)CCC[C@@]3(C)C(=O)O[C@@H](C[C@@]1(C)O)[C@H]23`, the minimal inhibitory concentration (MIC) came to 148 µM (≈ 64 µg/mL).

Another experiment relates to Staphylococcus hominis. Kind of experiment: Antibacterial activity against Methicillin-resistant Staphylococcus hominis MB124 after 24 hrs by microdilution assay. Format: functional. As to conditions: MB124, 24 h. The procedure, abridged:
as §1
`CC1=CC(=O)O[C@@H]1[C@@H](O)/C=C(\C)CC[C@@H]1[C@@]2(C)CCC[C@@]3(C)C(=O)O[C@@H](C[C@@]1(C)O)[C@H]23`: the MIC is > 128 µg/mL.

In another experiment the test system is Enterococcus casseliflavus. The experiment in a line: Antibacterial activity against Vancomycin resistant Enterococcus casseliflavus MB159 after 24 hrs by microdilution assay. Particulars: MB159, 24 h. The class given is functional. Put shortly: as §1
Consider `CC1=CC(=O)O[C@@H]1[C@@H](O)/C=C(\C)CC[C@@H]1[C@@]2(C)CCC[C@@]3(C)C(=O)O[C@@H](C[C@@]1(C)O)[C@H]23`, for which the MIC is 296 µM (≈ 128 µg/mL).

Another experiment concerns Enterococcus faecalis. The experiment in a line: Antibacterial activity against Vancomycin resistant Enterococcus faecalis MB1 after 24 hrs by microdilution assay. Format: functional. Particulars: MB1, 24 h. Put shortly:
as §1
For the compound `CC1=CC(=O)O[C@@H]1[C@@H](O)/C=C(\C)CC[C@@H]1[C@@]2(C)CCC[C@@]3(C)C(=O)O[C@@H](C[C@@]1(C)O)[C@H]23`, the MIC came to 148 µM (≈ 64 µg/mL).

The next experiment concerns Staphylococcus haemolyticus. Kind of experiment: Antibacterial activity against Methicillin-resistant Staphylococcus haemolyticus MB115 after 24 hrs by microdilution assay. As to conditions: MB115, 24 h. Format: functional. The procedure, abridged: as §1
`CC1=CC(=O)O[C@@H]1[C@@H](O)/C=C(\C)CC[C@@H]1[C@@]2(C)CCC[C@@]3(C)C(=O)O[C@@H](C[C@@]1(C)O)[C@H]23` registered a minimum inhibitory concentration (MIC) of 296 µM (≈ 128 µg/mL).

The test system of the next experiment is Enterococcus durans. The experiment in a line: Antibacterial activity against Enterococcus durans MB113 after 24 hrs by microdilution assay. The class given is functional. Particulars: MB113, 24 h. Put shortly:
as §2
As for `CC1=CC(=O)O[C@@H]1[C@@H](O)/C=C(\C)CC[C@@H]1[C@@]2(C)CCC[C@@]3(C)C(=O)O[C@@H](C[C@@]1(C)O)[C@H]23`, the MIC was 286 µM (≈ 124 µg/mL).

The next experiment has as its system Staphylococcus epidermidis. The experiment in a line: Antibacterial activity against Methicillin-resistant Staphylococcus epidermidis MB169 after 24 hrs by microdilution assay. Format: functional. As to conditions: MB169, 24 h. The procedure, abridged:
as §1
Take `CC1=CC(=O)O[C@@H]1[C@@H](O)/C=C(\C)CC[C@@H]1[C@@]2(C)CCC[C@@]3(C)C(=O)O[C@@H](C[C@@]1(C)O)[C@H]23`: the MIC is > 128 µg/mL.

The test system of another experiment is Enterococcus faecalis. Kind of experiment: Antibacterial activity against Vancomycin resistant Enterococcus faecalis MB19 after 24 hrs by microdilution assay. Format: functional. As to conditions: MB19, 24 h. The procedure, abridged:
as §1
Compound `CC1=CC(=O)O[C@@H]1[C@@H](O)/C=C(\C)CC[C@@H]1[C@@]2(C)CCC[C@@]3(C)C(=O)O[C@@H](C[C@@]1(C)O)[C@H]23` showed an MIC of 296 µM (≈ 128 µg/mL).

The test system of the next experiment is Enterococcus faecium. The experiment in a line: Antibacterial activity against Enterococcus faecium MB2 after 24 hrs by microdilution assay. Format: functional. As to conditions: MB2, 24 h. Put shortly:
as §2
`CC1=CC(=O)O[C@@H]1[C@@H](O)/C=C(\C)CC[C@@H]1[C@@]2(C)CCC[C@@]3(C)C(=O)O[C@@H](C[C@@]1(C)O)[C@H]23` had an MIC of 296 µM (≈ 128 µg/mL).

Another experiment deals with Staphylococcus epidermidis. Kind of experiment: Antibacterial activity against Methicillin-resistant Staphylococcus epidermidis MB165 after 24 hrs by microdilution assay. The class given is functional. Particulars: MB165, 24 h. The procedure, abridged:
as §1
The compound `CC1=CC(=O)O[C@@H]1[C@@H](O)/C=C(\C)CC[C@@H]1[C@@]2(C)CCC[C@@]3(C)C(=O)O[C@@H](C[C@@]1(C)O)[C@H]23` had an MIC of 296 µM (≈ 128 µg/mL).

In a further experiment the test system is Staphylococcus saprophyticus. The experiment in a line: Antibacterial activity against Staphylococcus saprophyticus MB41 after 24 hrs by microdilution assay. Format: functional. Particulars: MB41, 24 h. Put shortly:
as §2
Turning to `CC1=CC(=O)O[C@@H]1[C@@H](O)/C=C(\C)CC[C@@H]1[C@@]2(C)CCC[C@@]3(C)C(=O)O[C@@H](C[C@@]1(C)O)[C@H]23`, the MIC was > 128 µg/mL.

The test system of another experiment is Staphylococcus simulans. Kind of experiment: Antibacterial activity against Staphylococcus simulans MB94 after 24 hrs by microdilution assay. Format: functional. Particulars: MB94, 24 h. The procedure, abridged:
as §2
Consider `CC1=CC(=O)O[C@@H]1[C@@H](O)/C=C(\C)CC[C@@H]1[C@@]2(C)CCC[C@@]3(C)C(=O)O[C@@H](C[C@@]1(C)O)[C@H]23`, for which the MIC was > 128 µg/mL.

Another experiment has as its system Enterococcus faecium. Kind of experiment: Antibacterial activity against Enterococcus faecium MB152 after 24 hrs by microdilution assay. Particulars: MB152, 24 h. The class given is functional. Put shortly:
as §2
For the compound `CC1=CC(=O)O[C@@H]1[C@@H](O)/C=C(\C)CC[C@@H]1[C@@]2(C)CCC[C@@]3(C)C(=O)O[C@@H](C[C@@]1(C)O)[C@H]23`, 148 µM (≈ 64 µg/mL) was the least that counted as inhibitory (MIC).

The next experiment concerns Staphylococcus warneri. Kind of experiment: Antibacterial activity against Methicillin-resistant Staphylococcus warneri MB74 after 24 hrs by microdilution assay. Format: functional. As to conditions: MB74, 24 h. Put shortly: as §1
For `CC1=CC(=O)O[C@@H]1[C@@H](O)/C=C(\C)CC[C@@H]1[C@@]2(C)CCC[C@@]3(C)C(=O)O[C@@H](C[C@@]1(C)O)[C@H]23`, the MIC turned out to be 296 µM (≈ 128 µg/mL).

In a further experiment the test system is Staphylococcus lugdunensis. The experiment in a line: Antibacterial activity against Staphylococcus lugdunensis MB96 after 24 hrs by microdilution assay. The class given is functional. As to conditions: MB96, 24 h. The procedure, abridged:
as §2
In the case of `CC1=CC(=O)O[C@@H]1[C@@H](O)/C=C(\C)CC[C@@H]1[C@@]2(C)CCC[C@@]3(C)C(=O)O[C@@H](C[C@@]1(C)O)[C@H]23`, the MIC was > 128 µg/mL.

The next experiment relates to Staphylococcus aureus. The experiment in a line: Antibacterial activity against Methicillin-resistant Staphylococcus aureus MB18 after 24 hrs by microdilution assay. The class given is functional. Particulars: MB18, 24 h. The procedure, abridged: as §1
The compound `CC1=CC(=O)O[C@@H]1[C@@H](O)/C=C(\C)CC[C@@H]1[C@@]2(C)CCC[C@@]3(C)C(=O)O[C@@H](C[C@@]1(C)O)[C@H]23` displayed an MIC of 296 µM (≈ 128 µg/mL).

In another experiment the test system is Enterococcus faecalis. The experiment in a line: Antibacterial activity against Enterococcus faecalis MB76 after 24 hrs by microdilution assay. The class given is functional. Particulars: MB76, 24 h. The procedure, abridged:
as §1
Compound `CC1=CC(=O)O[C@@H]1[C@@H](O)/C=C(\C)CC[C@@H]1[C@@]2(C)CCC[C@@]3(C)C(=O)O[C@@H](C[C@@]1(C)O)[C@H]23` gave an MIC of 296 µM (≈ 128 µg/mL).
